5-HT1A blocker = human 5-HT1a receptor antagonists, primary screen, cell-based, CHO, Ga15 NFAT-bla reporter; AID 612, 2007; hit rate 0.68% among 62,000; inhibition, % at 10 µM; CHO 5-HT1a Ga15 NFAT-bla reporter, antagonist mode;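 active = inhibition above the mean of all tested compounds plus 3 SD, cut at about 43% in these data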;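 also: receptor stimulated by 5-CT agonist at 100 nM near EC80; beta-lactamase reporter measured by ratiometric fluorescence of a cleavable substrate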
S1P1 ag-PAM = S1P1 agonists and agonism potentiators, primary screen, cell-based, primary and confirmation screens, CRE-bla reporter; S1P1 CRE-bla cells, forskolin, beta-lactamase FRET, potentiator mode; S1P1 agonist co-added at EC20, 2 nM; 100% = saturating reference agonist, 0% = basal; activation, % at 9.5 µM; hit rate 0.57% among 56,000; AID 449, 2006;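 active = activation above a cutoff set at the mean activation of all tested compounds plus 3 SD, cut at about 54% in these data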;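 also: forskolin at 4 µM as EC80 and the EC20 agonist is SEW2871; 100% = SEW2871 at its EC100 plus forskolin at EC80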
S1P3 ag = human S1P3 receptor agonists, primary screen, cell-based, primary and confirmation, NFAT-BLA reporter; Sphingosine 1-phosphate receptor 3 (Homo sapiens), Q99500; S1P3 NFAT-BLA reporter cells, agonism, FRET ratio; relative to 1 µM S1P, basal subtracted; activation, % at 4.5 µM; hit rate 0.1% among 60,000; AID 373, 2006;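 active = activation above the screen-wide mean plus 3 SD, cut at about 4.5% in these data, passing the limit was not always enough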
Target sequence (Q99500 whole entry, looked up): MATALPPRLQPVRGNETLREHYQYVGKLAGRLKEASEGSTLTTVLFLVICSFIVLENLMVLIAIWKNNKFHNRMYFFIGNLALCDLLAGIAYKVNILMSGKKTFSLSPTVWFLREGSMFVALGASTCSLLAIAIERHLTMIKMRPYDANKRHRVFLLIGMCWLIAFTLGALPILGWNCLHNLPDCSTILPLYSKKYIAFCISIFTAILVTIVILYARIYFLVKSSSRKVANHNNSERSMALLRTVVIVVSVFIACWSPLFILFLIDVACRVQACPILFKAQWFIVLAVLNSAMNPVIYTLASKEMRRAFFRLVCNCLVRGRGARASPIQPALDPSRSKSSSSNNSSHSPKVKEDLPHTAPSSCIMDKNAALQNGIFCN
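Assay system: stable CHO line with human S1P3, Gα16, NFAT-BLA reporter; Detection: FRET β-lactamase substrate fluorescence, excitation 405 nm, 460/535 nm emission ratio, background-subtracted; Read-out: percent activation versus median 1 µM S1P response, basal-subtracted, per plate; Incubation: cells plated overnight, compound 4 h 37 °C, substrate 2 h RT.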
HTR1E antagonist = 5-HT1E receptor antagonists, primary screen, cell-based, HTS; 5-hydroxytryptamine receptor 1E (Homo sapiens), P28566; CHO 5-HT1E Ga15 NFAT-bla reporter, FRET, antagonist; inhibition, % at 6 µM; hit rate 0.99% among 65,000;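 active = inhibition above a set limit, the mean inhibition across every tested compound plus 3 SD, cut at about 29% in these data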;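 also: signal is the 460 over 535 nm emission ratio of beta-lactamase substrate; 0% = agonist plus DMSO wells and 100% = wells without agonist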
5HT1a ag = human 5-HT1a receptor agonists, primary screen, cell-based, CHO, Ga15 NFAT-bla reporter. 5-hydroxytryptamine receptor 1A (Homo sapiens), P08908. CHO 5-HT1a Ga15 NFAT-bla reporter, FRET ratio; 0% basal, 100% maximal reference agonist. activation, % at 10 µM. hit rate 0.56% among 65,000. AID 567, 2006;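 active = activation above the screen-wide mean activation plus 3 SD, cut at about 19% in these data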;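 also: 0% = DMSO wells and 100% = 5-CT at EC100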
HTR1E agonist = 5-HT1E receptor agonists, primary screen, cell-based, HTS | 5-hydroxytryptamine receptor 1E (Homo sapiens), P28566 | AID 574, 2007 | activation, % at 6 µM | CHO 5-HT1E Ga15 NFAT-bla reporter, FRET; 0% DMSO wells, 100% control agonist wells | hit rate 0.69% among 65,000;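 active = activation above a set limit, the screen-wide mean activation plus 3 SD, cut at about 8.5% in these data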;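 also: 100% = positive control agonist at 1 µM giving full maximal response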
An asterisk follows results filed as active; x = not tested or not shown. Hits are enriched below; roughly 3% of the tested compounds scored in any of these assays.

SMILES	5-HT1A blocker	S1P1 ag-PAM	S1P3 ag	HTR1E antagonist	5HT1a ag	HTR1E agonist
CC(=O)c1cc(C)ccc1OC(=O)c1ccco1	4.3	-0.1	-1.9	2.7	-2.0	0.4
CCN(Cc1ccccc1)C(c1cccs1)c1nnnn1C1CCCCC1 (stereo not drawn)	43.9*	-11.0	-0.6	7.0	-0.6	-0.2
Cc1nc(NC2=NCN(CCCN3CCOCC3)CN2)nc2c(C)cccc12	-11.1	-25.5	0.2	-13.6	-0.7	15.0*
CCc1c(C)nc2ncnn2c1NCCc1ccc(OC)cc1	8.9	54.9*	-1.3	19.7	0.1	-0.4
O=C(O)CCC(=O)N1CCN(c2nc3ccccc3s2)CC1	12.2	-7.2	-1.0	4.4	-1.8	15.3*
COc1ccc(S(=O)(=O)N2CCc3ccccc32)cc1C(=O)OCc1nnc(-c2ccccc2)o1	-2.6	-3.3	0.2	-1.2	-1.7	-0.1
OCCN(Cc1ccccc1)Cc1ccc(F)c(F)c1	7.5	-19.4	-2.2	-12.9	-4.8	-0.1
Cc1ccc2c(c1)c1c(n2CC(O)Cn2c(C)nc3ccccc32)C(=O)CCC1 (stereo not drawn)	28.7	-27.9	-2.2	-9.3	72.7*	0.3
Cc1ccc(S(=O)(=O)N(C)Cc2ccc(-c3nnc4n3CCC4)cc2)cc1	-17.1	1.2	-0.1	-7.7	1.0	0.8
Cc1cc(O)c(C(C)C)cc1NS(=O)(=O)c1ccccc1	8.5	-18.0	-0.1	-0.8	-2.2	-0.8
CCN(CC)c1ccc2cc(C(=O)Nc3cccnc3N3CCOCC3)c(=O)oc2c1	2.4	x	x	-0.4	2.2	0.1
COc1cc(OC)cc(C(=O)Nc2ccc(-n3cnnn3)c(C)c2)c1	16.7	15.4	-0.1	22.4	-4.9	36.3*
Cc1ccc(C2/C(=C(\O)c3c(C)nc4ccccn34)C(=O)C(=O)N2CCCN2CCOCC2)o1 (stereo not drawn)	17.2	1.7	-0.7	9.3	1.0	-0.1
O=C(c1oc(=O)c2ccccc2c1-c1ccccc1)N1CCN(C2CCCCC2)CC1	-6.7	-10.8	0.0	-8.3	2.5	0.7
Cc1cc(C)cc(N(CC(=O)NC2CCC(C)CC2)S(=O)(=O)c2c(C)noc2C)c1 (stereo not drawn)	6.7	-1.5	-0.2	2.0	-3.1	0.3
CCn1cnc2sc(C(=O)N(Cc3ccc(N(C)C)cc3)Cc3ccco3)c(C)c2c1=O	-6.4	-26.9	-0.8	39.7*	2.2	-0.1
CCNc1nc(NC(C)C)nc(N(C#N)Cc2ccccc2)n1	-18.0	-11.5	-0.1	19.5	1.7	0.7
O=C(CCN1C(=O)c2ccccc2C1=O)N1CCCCCC1	-12.0	0.1	-0.9	-3.0	-1.3	0.4
CCOC(=O)C1CCN(C(c2cccnc2)c2c(NC(=O)c3ccco3)sc(C)c2C)CC1 (stereo not drawn)	18.4	-17.9	2.1	-3.2	3.1	51.7*
CCCCn1c(=N)n(CC(O)COc2ccc(C)cc2)c2ccccc21 (stereo not drawn)	53.1*	13.6	-1.7	-3.2	-2.8	-0.1
CCOC(=O)CSc1nc2c(c(=O)n(C)c(=O)n2C)n1CCCc1ccccc1	-9.5	-7.2	-0.7	5.5	1.6	-1.5
CCc1ccc(C2CC(c3ccc(C)cc3)n3nc(N)nc3N2)cc1 (stereo not drawn)	-7.5	-12.2	-1.3	1.7	0.5	0.0
CN(C)Cc1cc(C(C)(C)c2cc(CN(C)C)c(O)c(CN(C)C)c2)cc(CN(C)C)c1O	-9.9	17.2	-0.5	-10.5	74.6*	0.5
CCOc1ccc(C(C)=O)cc1COc1ccc(-n2cnnn2)cc1	8.9	20.0	-2.0	20.6	-0.3	-0.7
CCN(C(=O)c1c(OC)cccc1OC)c1nnc(-c2cccnc2)s1	-3.2	-3.9	1.1	-3.0	0.3	0.0
SMILES	5-HT1A blocker	S1P1 ag-PAM	S1P3 ag	HTR1E antagonist	5HT1a ag	HTR1E agonist
Cn1nc(C(C)(C)C)cc1C(=O)NCc1ccc(N2CCCC2=O)cc1	-0.5	56.5*	-0.9	1.4	0.9	0.6
COc1ccccc1-c1nc(-c2cccc(C)c2)no1	10.0	99.4*	-0.8	5.0	-0.9	-0.3
CCOC(=O)C1CCCN(C(=O)Cn2nc(Cc3cccnc3)c3ccccc3c2=O)C1 (stereo not drawn)	0.2	-20.0	-0.2	-0.7	38.2*	1.1
COc1cccc(C(=O)N2CCN=C2SCc2cccnc2)c1OC	-1.2	-1.5	-0.7	3.2	-2.0	0.0
Cc1cc(NC(=O)c2oc3ccccc3c2C)ccc1-n1cnnn1	6.5	79.4	-1.7	-4.8	1.4	0.2
CCCOc1ccc(N2C(=O)CC(N3CCN(c4nc5ccccc5s4)CC3)C2=O)cc1 (stereo not drawn)	-17.5	-16.1	-1.6	-17.8	1.0	4.1
CCCCn1c(NC(=O)c2ccccc2Cl)c(C#N)c2nc3ccccc3nc21	-12.6	-37.1	1.4	6.8	26.6*	8.5
N#Cc1cnn(-c2ccccc2)c1N	5.8	x	x	-0.4	0.2	0.0
CC1(C)OC(=O)C2(Cc3ccccc3N3CCCCC32)C(=O)O1 (stereo not drawn)	-20.0	-9.1	-0.3	5.2	-3.9	0.0
O=C(NC1(C(F)(F)F)C(=O)Nc2c1c(=O)[nH]c(=O)n2-c1ccccc1)c1cccnc1 (stereo not drawn)	x	4.9	-4.8	2.8	-0.5	-1.3
CC1=C(C#N)C2C(/C1=N/O)C2(C)C (stereo not drawn)	-6.3	2.5	-0.9	7.9	-0.7	0.2
CC1Oc2ccccc2N(CC(=O)N2CCc3ccccc32)C1=O (stereo not drawn)	5.0	7.0	-1.3	-3.6	-4.9	0.1
COc1ccc(NC(C)=O)c2nc(C)c(C)nc12	4.9	-5.5	-1.1	30.2*	-0.3	-0.1
Cc1onc(-c2ccccc2Cl)c1C(=O)N1CCN(c2cccc(Cl)c2)CC1	30.1	29.3	-1.1	29.5*	1.1	0.9
COc1ccc(N2CCN(S(=O)(=O)c3ccc(C(=O)NCc4ccco4)cc3)CC2)cc1	1.6	x	x	-6.2	-0.8	0.7
Cc1ccc(S(=O)(=O)c2nc(-c3ccccc3)oc2NCc2cccnc2)cc1	-1.4	-42.2	-0.1	-1.9	-3.6	47.8*
CCn1nc(C(=O)OCc2c(C)noc2C)c2ccccc2c1=O	11.4	-22.3	-0.7	29.5*	-1.0	-0.4
Cc1ccc(-c2nc(CN(C)C)cc(CN(C)C)c2O)cc1	1.9	16.1	-0.6	-1.2	-1.4	-1.6

Screens (PubChem)
